The record followed here is ChEMBL document CHEMBL1141538, “Carboxylic acid bioisosteres acylsulfonamides, acylsulfamides, and sulfonylureas as novel antagonists of the CXCR2 receptor” (Bioorg Med Chem Lett, 2008).

Data set [1] deals with T1, C-X-C chemokine receptor type 2 (Homo sapiens, UniProt P25025).
T1 sequence (P25025 whole entry): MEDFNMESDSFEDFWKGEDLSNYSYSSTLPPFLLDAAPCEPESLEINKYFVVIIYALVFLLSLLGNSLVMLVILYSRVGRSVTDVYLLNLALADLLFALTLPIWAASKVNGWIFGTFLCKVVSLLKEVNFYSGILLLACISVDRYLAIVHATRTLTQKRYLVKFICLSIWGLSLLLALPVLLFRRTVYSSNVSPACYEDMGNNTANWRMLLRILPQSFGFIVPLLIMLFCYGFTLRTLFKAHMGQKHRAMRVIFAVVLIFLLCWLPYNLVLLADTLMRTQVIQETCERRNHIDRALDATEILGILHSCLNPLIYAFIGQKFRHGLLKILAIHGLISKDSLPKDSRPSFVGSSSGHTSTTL
Kind of data set: Displacement of europium labeled-human IL8 from human cloned CXCR2 expressed in Sf9 membrane with Galphai3-beta-1-gamma-2 by DELFIA binding assay. In outline:
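Lysates (40 µg/mL) incubated in triplicate with 2 nM Eu-IL-8 and compound, 90 min at room temperature. Filtered and washed, enhancement solution added, time-resolved fluorescence read at 340/612 nm with 400 µs delay. Background defined with 200 nM unlabeled human IL-8. IC50 by four-parameter logistic fit.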

Data set [2] has as its target T1, C-X-C chemokine receptor type 2. Kind of data set: Antagonist activity at human cloned CXCR2 by calcium flux FLIPR assay. Format: functional. In outline: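 Chem-1 cells carrying cloned human CXCR2 coupled to Gi/o, seeded at 5 × 10⁵ cells/mL and left to adhere overnight in DMEM without G-418. Loaded with half-strength Calcium 3 dye in HBSS/20 mM Hepes pH 7.4/2.5 mM probenecid, with compound in triplicate, 30 min at 37 °C then 30 min at room temperature. Stimulated with human IL-8 (4 nM solution added). Fluorescence 485/525 read every 2 s. IC50 from a four-parameter logistic fit.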

In data set [3] the test system is Rattus norvegicus. Kind of data set: Reduction of hyperoxia-induced neutrophil accumulation in newborn rat at 10 mg/kg, ip after 7 days. The format is functional. Particulars: route intraperitoneal. More on the design: scale not given: the % may be the effect or the level left.
Data set [4] concerns the target Cytochrome P450 2C9 (Homo sapiens, UniProt P11712). Put plainly: Inhibition of CYP2C9. The format is ADME.
Data set [5] can be described thus: Clearance in iv dosed rat. Format: ADME, organism-based. Particulars: in vivo.
Data set [6] in a line: Stability in human liver microsomes after 10 mins. The format is ADME, Microsome. Particulars: read-out: Stability.
Data set [7] has as its target Cytochrome P450 2D6 (Homo sapiens, UniProt P10635). Put plainly: Inhibition of CYP2D6. The format is ADME.
The nature of data set [8]: Plasma protein binding in rat. Format: ADME, cell-free. The following applies: read-out: PPB.
In data set [9] the target is Cytochrome P450 3A4 (Homo sapiens, UniProt P08684). Kind of data set: Inhibition of CYP3A4. Format: ADME.
Cytochrome P450 3A4, sequence (P08684 whole entry): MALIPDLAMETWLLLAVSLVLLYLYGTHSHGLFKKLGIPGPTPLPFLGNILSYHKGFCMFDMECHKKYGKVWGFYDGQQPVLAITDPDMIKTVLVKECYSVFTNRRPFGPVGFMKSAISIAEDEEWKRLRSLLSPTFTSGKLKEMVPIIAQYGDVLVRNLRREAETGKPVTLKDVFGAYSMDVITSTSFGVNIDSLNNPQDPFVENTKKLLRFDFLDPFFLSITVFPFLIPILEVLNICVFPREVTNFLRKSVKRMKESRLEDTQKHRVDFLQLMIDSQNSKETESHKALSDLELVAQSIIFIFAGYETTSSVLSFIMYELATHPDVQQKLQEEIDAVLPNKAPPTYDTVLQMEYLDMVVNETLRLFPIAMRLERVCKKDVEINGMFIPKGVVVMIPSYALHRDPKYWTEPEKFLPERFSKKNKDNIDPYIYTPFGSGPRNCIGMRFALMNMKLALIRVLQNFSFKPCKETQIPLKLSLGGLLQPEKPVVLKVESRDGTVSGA
The nature of data set [10]: Half life in iv dosed rat. The following applies: in vivo. The format is ADME, organism-based.
For data set [11], the target named is T2, Cytochrome P450 1A2 (Homo sapiens, UniProt P05177).
T2 sequence (P05177 whole entry): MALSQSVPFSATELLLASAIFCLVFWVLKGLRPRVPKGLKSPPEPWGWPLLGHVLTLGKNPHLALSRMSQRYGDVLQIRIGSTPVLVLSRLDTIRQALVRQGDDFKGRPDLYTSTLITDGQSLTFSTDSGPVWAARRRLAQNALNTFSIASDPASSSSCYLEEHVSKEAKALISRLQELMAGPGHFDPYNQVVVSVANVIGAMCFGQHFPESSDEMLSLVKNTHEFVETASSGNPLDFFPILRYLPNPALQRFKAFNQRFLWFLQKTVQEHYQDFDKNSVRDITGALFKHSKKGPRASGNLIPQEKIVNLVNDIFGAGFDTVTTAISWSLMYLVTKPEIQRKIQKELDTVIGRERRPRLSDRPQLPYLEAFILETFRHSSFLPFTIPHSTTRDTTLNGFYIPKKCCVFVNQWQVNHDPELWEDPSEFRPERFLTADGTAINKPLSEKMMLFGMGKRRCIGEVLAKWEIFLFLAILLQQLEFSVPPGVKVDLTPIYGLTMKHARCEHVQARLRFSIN
Put plainly: Inhibition of CYP1A2. Format: ADME.

For data set [12], the target named is Cytochrome P450 2C19 (Homo sapiens, UniProt P33261). Put plainly: Inhibition of CYP2C19. The format is ADME.
Cytochrome P450 2C19, sequence (P33261 whole entry): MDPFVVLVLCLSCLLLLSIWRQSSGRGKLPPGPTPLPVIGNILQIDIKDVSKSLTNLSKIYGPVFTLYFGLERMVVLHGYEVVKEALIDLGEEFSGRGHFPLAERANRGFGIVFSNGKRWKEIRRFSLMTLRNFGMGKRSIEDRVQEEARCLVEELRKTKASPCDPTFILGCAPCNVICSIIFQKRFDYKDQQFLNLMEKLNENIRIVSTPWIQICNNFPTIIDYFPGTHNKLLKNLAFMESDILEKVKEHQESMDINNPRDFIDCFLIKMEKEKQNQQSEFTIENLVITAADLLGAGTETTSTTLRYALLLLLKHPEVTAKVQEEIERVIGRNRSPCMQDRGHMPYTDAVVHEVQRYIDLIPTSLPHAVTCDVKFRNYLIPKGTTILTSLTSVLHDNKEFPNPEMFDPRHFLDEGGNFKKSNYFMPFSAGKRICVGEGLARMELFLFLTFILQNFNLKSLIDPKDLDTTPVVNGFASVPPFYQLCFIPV
Data set [13] relates to Rattus norvegicus. Kind of data set: Reduction of hyperoxia-induced neutrophil accumulation in newborn rat at 10 mg/kg, ip after 7 days. More on the design: scale not given: the % may be the effect or the level left. The following applies: route intraperitoneal.
The nature of data set [14]: Stability in rat liver microsomes after 10 mins. Format: ADME, Microsome. Particulars: read-out: Stability.
A short description of data set [15]: Oral bioavailability in rat. Particulars: in vivo. Format: ADME, organism-based.

Some results are limits rather than exact numbers.

Cytochrome P450 2C9, sequence (P11712 whole entry): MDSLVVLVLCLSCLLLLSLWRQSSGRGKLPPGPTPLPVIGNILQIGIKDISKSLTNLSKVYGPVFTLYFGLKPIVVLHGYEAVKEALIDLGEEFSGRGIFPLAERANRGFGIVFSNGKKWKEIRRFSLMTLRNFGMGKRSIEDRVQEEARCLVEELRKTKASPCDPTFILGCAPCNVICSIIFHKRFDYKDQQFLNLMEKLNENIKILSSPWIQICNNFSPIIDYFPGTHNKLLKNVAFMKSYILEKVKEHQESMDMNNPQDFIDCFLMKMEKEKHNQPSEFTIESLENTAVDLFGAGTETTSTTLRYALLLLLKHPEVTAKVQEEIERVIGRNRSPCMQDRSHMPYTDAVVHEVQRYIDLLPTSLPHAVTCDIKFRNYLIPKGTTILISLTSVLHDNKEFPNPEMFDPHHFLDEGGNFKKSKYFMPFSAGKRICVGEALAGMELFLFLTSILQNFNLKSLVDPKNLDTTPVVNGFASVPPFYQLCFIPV
Cytochrome P450 2D6, sequence (P10635 whole entry): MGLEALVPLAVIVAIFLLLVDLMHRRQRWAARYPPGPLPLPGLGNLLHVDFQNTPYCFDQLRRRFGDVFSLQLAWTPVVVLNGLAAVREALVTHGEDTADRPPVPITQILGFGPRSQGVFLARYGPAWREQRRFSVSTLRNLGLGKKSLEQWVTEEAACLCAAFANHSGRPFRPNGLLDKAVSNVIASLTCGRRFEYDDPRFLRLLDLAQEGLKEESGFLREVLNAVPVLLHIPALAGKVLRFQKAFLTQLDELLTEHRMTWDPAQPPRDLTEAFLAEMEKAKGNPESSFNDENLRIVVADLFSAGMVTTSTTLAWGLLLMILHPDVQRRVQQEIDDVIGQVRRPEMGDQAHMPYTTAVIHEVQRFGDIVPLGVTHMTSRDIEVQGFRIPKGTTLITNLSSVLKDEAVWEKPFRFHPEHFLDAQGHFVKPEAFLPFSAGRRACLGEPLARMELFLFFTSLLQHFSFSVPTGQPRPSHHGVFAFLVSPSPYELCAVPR

`N#Cc1ccc2[nH]c(-c3ccc(F)cc3)c(CCNC(=O)NS(=O)(=O)c3ccccc3)c2c1` had a 50% inhibitory concentration (IC50) in data set [1] of 0.14 µM. As for `COc1cc2[nH]c(-c3ccc(F)cc3)c(CCCC(=O)NS(=O)(=O)N(C)C)c2cc1C#N`, the 50% inhibitory concentration (IC50) in data set [1] turned out to be 0.057 µM. For the compound `COc1cc2[nH]c(-c3ccc(F)cc3)c(CCCC(=O)NS(C)(=O)=O)c2cc1C#N`, the IC50 in [1] came to 0.16 µM. Same read-out and setting: to `COCCNS(=O)(=O)NC(=O)CCCc1c(-c2ccc(F)cc2)[nH]c2ccc(C#N)cc12` belongs 0.26 µM. On to `O=C(NCCc1c(-c2ccc(F)cc2)[nH]c2ccc(Br)cc12)NS(=O)(=O)c1ccccc1`, for which the IC50 worked out at 0.12 µM in [1] and 0.004 µM in data set [2]. In turn, `CC(C)S(=O)(=O)NC(=O)CCCc1c(-c2ccc(F)cc2)[nH]c2ccc(C#N)cc12` gave a concentration for half-maximal inhibition (IC50) in data set [1] of 0.22 µM.

On to `N#Cc1ccc2[nH]c(-c3ccc(F)cc3)c(CCCC(=O)NS(=O)(=O)Nc3ccccc3)c2c1`, for which the IC50 in [1] was 0.88 µM. With `Cc1cc2[nH]c(-c3ccc(F)cc3)c(CCCC(=O)NS(=O)(=O)N(C)C)c2cc1C#N`, the IC50 in [1] is 0.024 µM. The same measure, in the same setting: in the case of `CN(C(=O)CCCc1c(-c2ccc(F)cc2)[nH]c2ccc(C#N)cc12)S(C)(=O)=O` it was more than 2 µM.

`CNS(=O)(=O)NC(=O)CCCc1c(-c2ccc(F)cc2)[nH]c2ccc(C#N)cc12`: the IC50 in data set [1] was 0.12 µM; in [2] it was 0.014 µM. `CCCS(=O)(=O)NC(=O)CCCc1c(-c2ccc(F)cc2)[nH]c2ccc(C#N)cc12` yielded a 50% inhibitory concentration (IC50) in [1] of 1.3 µM.

For the compound `CCCCNS(=O)(=O)NC(=O)CCCc1c(-c2ccc(F)cc2)[nH]c2ccc(C#N)cc12`, the IC50 in [1] turned out to be 1.1 µM. Same read-out and setting: to `N#Cc1ccc2[nH]c(-c3ccc(F)cc3)c(CCCC(=O)NS(=O)(=O)c3ccccc3)c2c1` belongs 0.26 µM.

In the case of `N#Cc1ccc2[nH]c(-c3ccc(F)cc3)c(CCNC(=O)NS(=O)(=O)c3ccccc3Cl)c2c1`, the 50% inhibitory concentration (IC50) in data set [1] is 0.4 µM. In the case of `N#Cc1ccc2[nH]c(-c3ccc(F)cc3)c(CCCC(=O)NS(=O)(=O)C(F)(F)F)c2c1`, the half-maximal inhibitory concentration (IC50) amounted to 0.087 µM in [1] and 0.07 µM in data set [2].

In turn, `N#Cc1ccc2[nH]c(-c3ccc(F)cc3)c(CCNC(=O)NS(=O)(=O)c3ccc(F)cc3)c2c1` had a half-inhibitory concentration (IC50) in [1] of 0.52 µM. On the same count and under the same terms, to `N#Cc1ccc2[nH]c(-c3ccc(F)cc3)c(CCCC(=O)NS(=O)(=O)Cc3ccccc3)c2c1` belongs 1.4 µM. Same read-out and setting: in the case of `CS(=O)(=O)NC(=O)NCCc1c(-c2ccc(F)cc2)[nH]c2ccc(C#N)cc12` it was 0.64 µM.

The compound `N#Cc1ccc2[nH]c(-c3ccc(F)cc3)c(CCCC(=O)NS(N)(=O)=O)c2c1` came in with an IC50 in [1] of 0.066 µM.

With `N#Cc1ccc2[nH]c(-c3ccc(F)cc3)c(CCCC(=O)NS(=O)(=O)N3CCOCC3)c2c1`, the half-maximal inhibitory concentration (IC50) in [1] amounted to 0.15 µM. As to `CS(=O)(=O)NC(=O)CCCc1c(-c2ccc(F)cc2)[nH]c2ccc(C#N)cc12`, the figures for the IC50 in data set [1] and in [2] were 0.072 µM and 0.032 µM, respectively. For `CCN(CC)S(=O)(=O)NC(=O)CCCc1c(-c2ccc(F)cc2)[nH]c2ccc(C#N)cc12`, in [1], the IC50 came to 1.1 µM. On to `Cc1cc2[nH]c(-c3ccc(F)cc3)c(CCCC(=O)NS(C)(=O)=O)c2cc1C#N`, for which the IC50 in [1] stood at 0.019 µM. With `CS(=O)(=O)NC(=O)CCCc1c(-c2ccc(F)cc2)[nH]c2ccc(Br)cc12`, the IC50 in data set [1] is 0.17 µM. For the compound `CS(=O)(=O)NC(=O)NCCc1c(-c2ccc(F)cc2)[nH]c2ccc(Br)cc12`, the results for the IC50 in data set [1] and in data set [2] were 0.25 µM and 0.09 µM, respectively.

Take `CCS(=O)(=O)NC(=O)CCCc1c(-c2ccc(F)cc2)[nH]c2ccc(C#N)cc12`: the 50% inhibitory concentration (IC50) in data set [1] worked out at 0.064 µM.

With `CN(C)S(=O)(=O)NC(=O)CCCc1c(-c2ccc(F)cc2)[nH]c2ccc(C#N)cc12`, the Activity in data set [3] and in data set [13] was 50% in each case. Moreover, the half-inhibitory concentration (IC50) was 1.32 µM in data set [4]; more than 5 µM in data set [7]; more than 5 µM in data set [9]; more than 5 µM in data set [11]; more than 5 µM in data set [12]; 0.05 µM in data set [1]. The IC50 in data set [2] worked out at 0.005 µM. For the same compound, in data set [5], the clearance was 3.8 mL/min/kg. Besides, the remaining at 10 min in data set [6] is 76.8%; in data set [14], 100%. The fraction unbound in [8] is less than 0.01. For the same compound, in data set [10], the half-life is 2.7 h. Also, the bioavailability in data set [15] worked out at 107%.
